Columns and labels:
[1] = molecular target: T1, Dynamin-2 (Rattus norvegicus, UniProt P39052); test: Inhibition of rat full length His6-tagged dyn2 using phosphatidylserine as substrate after 90 mins by malachite green GTPase assay in presence of GTP
T1 sequence (P39052 whole entry): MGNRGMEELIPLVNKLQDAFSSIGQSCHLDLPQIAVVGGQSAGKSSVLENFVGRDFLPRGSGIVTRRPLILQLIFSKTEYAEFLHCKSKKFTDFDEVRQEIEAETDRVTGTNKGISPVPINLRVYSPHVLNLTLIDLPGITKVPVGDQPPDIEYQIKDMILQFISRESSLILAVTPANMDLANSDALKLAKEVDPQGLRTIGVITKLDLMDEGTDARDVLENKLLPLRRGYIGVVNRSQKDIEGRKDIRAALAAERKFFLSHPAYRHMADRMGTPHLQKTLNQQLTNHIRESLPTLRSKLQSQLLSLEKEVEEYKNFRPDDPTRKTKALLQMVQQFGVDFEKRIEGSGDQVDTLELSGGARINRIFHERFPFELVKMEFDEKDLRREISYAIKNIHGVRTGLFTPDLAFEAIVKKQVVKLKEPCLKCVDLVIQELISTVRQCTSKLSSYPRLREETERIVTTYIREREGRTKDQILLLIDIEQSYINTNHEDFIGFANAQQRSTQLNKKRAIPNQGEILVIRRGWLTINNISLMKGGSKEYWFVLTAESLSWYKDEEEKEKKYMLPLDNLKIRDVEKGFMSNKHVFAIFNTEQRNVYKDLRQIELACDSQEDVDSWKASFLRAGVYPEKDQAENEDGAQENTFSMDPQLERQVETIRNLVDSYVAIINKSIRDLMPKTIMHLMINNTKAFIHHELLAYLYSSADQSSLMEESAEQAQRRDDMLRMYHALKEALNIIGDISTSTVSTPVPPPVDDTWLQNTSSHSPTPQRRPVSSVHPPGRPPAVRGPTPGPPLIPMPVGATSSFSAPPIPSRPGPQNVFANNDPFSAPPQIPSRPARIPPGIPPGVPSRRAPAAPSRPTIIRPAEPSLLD
Method in brief: (§1)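 Normalized conditions: 50 nM sheep brain dynI or recombinant His6 full-length rat dynII (Sf21-expressed) was preincubated with 10 μg/mL PS for 15 min at RT. Reactions then ran in Tris/NaCl/Mg²⁺/Tween buffer pH 7.4 with leupeptin, AEBSF, 300 μM GTP and compound at 37 °C, 800 rpm: 10 min for dynI, 90 min for dynII. They were stopped with EDTA, and Pi was read by malachite green. Selectivity is the ratio of the two IC50s.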

[2] = Inhibition of sheep dyn1 after 30 mins by malachite green GTPase assay in presence of GTP; design: species or system Ovis aries
Method in brief: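 Compound (≤3% DMSO) was present for 30 min at 37 °C, shaking. The reaction was stopped with EDTA, Pi read by malachite green at 650 nm against a phosphate standard.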

[3] = Selectivity ratio of IC50 for sheep dyn1 receptor to IC50 for rat dyn2 receptor; method in brief: as §1
[4] = Inhibition of sheep full length dyn1 using phosphatidylserine as substrate after 10 mins by malachite green GTPase assay in presence of GTP; design: species or system Ovis aries; method in brief: as §1
[5] = test system: HeLa; test: Cytotoxicity against human HeLa cells at 30 uM after 8 hrs by trypan blue exclusion assay; assay type: cell-based
Method in brief: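 HeLa cells were treated with compound or vehicle (0.5% DMSO) for 8 h. Floating and adherent cells were pooled. Viability and membrane integrity were scored by Trypan Blue exclusion on an automated viability analyzer. Cytotoxicity (%) was normalized to drug/media background.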

IC50 [1] [µM] | IC50 ([2]; read-out: IC50) [µM] | SMILES | other results
 | 18 | CCCCCCCCNC(=O)/C(C#N)=C/c1cn(CC(O)CN2CCOCC2)c2ccccc12 (centres undefined) | 
 | 2.3 | CCCCCCCCNCc1cn(CCCN(C)C)c2ccccc12 | 

Further lines, the molecule ahead of its results:

SMILES | IC50 [1] [µM] | IC50 ([2]; read-out: IC50) [µM] | other results
CCCCCCCCCCNCc1cn(CCCN(C)C)c2ccccc12 | 7.5 |  | 
CCCCCCCCNC(=O)/C(C#N)=C/c1cn(CC(=O)Nc2ccc3c(c2)OCO3)c2ccccc12 |  |  | IC50 [2]: Not Active
CCCCCCCCNC(=O)/C(C#N)=C/c1cn(CCCN(C)C)c2ccccc12 | 16 | 1.3 | Ratio IC50 [3]: 2.3; IC50 [4]: 6.9 µM; Activity [5]: 80%
